Test results reported in ChEMBL document CHEMBL1153560, “In vitro activities of doripenem and six comparator drugs against 423 aerobic and anaerobic bacterial isolates from infected diabetic foot wounds” (2008).

Assays:
Type in all cases: functional
[1] = tested on: Prevotella bivia; test: Antibacterial activity against Prevotella bivia isolated from patient with diabetic foot infection after 44 to 48 hrs by agar dilution method
How it was run: (§1)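 CLSI M11-A7 agar dilution: serial twofold drug dilutions made on the test day and added to molten agar. Spots of 10^5 CFU were applied by replicator, with drug-free control plates inoculated before and after each set. Incubation was 44 to 48 h at 37°C in an anaerobic chamber. MIC was the lowest concentration giving no growth or a marked change in growth versus controls.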

[2] = tested on: Clostridium perfringens; test: Antibacterial activity against Clostridium perfringens isolated from patient with diabetic foot infection after 44 to 48 hrs by agar dilution method
How it was run: (§2)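 Agar dilution per CLSI M11-A7. Twofold drug dilutions made on the test day and added to molten agar. Replicator-applied inoculum of 10^5 CFU/spot. Drug-free control plates inoculated before and after each drug set. Incubation at 37°C for 44 to 48 h, anaerobic chamber. MIC taken as the lowest concentration giving no growth or a marked change in growth versus controls.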

[3] = tested on: Anaerocolumna aminovalerica; test: Antibacterial activity against Clostridium aminovalericum isolated from patient with diabetic foot infection after 44 to 48 hrs by agar dilution method; how it was run: as §1
[4] = tested on: Clostridium cadaveris; test: Antibacterial activity against Clostridium cadaveris isolated from patient with diabetic foot infection after 44 to 48 hrs by agar dilution method; how it was run: as §1
[5] = tested on: [Clostridium] innocuum; test: Antibacterial activity against Clostridium innocuum isolated from patient with diabetic foot infection after 44 to 48 hrs by agar dilution method; how it was run: as §1
[6] = tested on: Lacrimispora sphenoides; test: Antibacterial activity against Clostridium sphenoides isolated from patient with diabetic foot infection after 44 to 48 hrs by agar dilution method; how it was run: as §1
[7] = tested on: Cutibacterium acnes; test: Antibacterial activity against Propionibacterium acnes isolated from patient with diabetic foot infection after 44 to 48 hrs by agar dilution method; how it was run: as §1
[8] = tested on: Anaerococcus prevotii; test: Antibacterial activity against Anaerococcus prevotii isolated from patient with diabetic foot infection after 44 to 48 hrs by agar dilution method; how it was run: as §1
[9] = tested on: Anaerococcus tetradius; test: Antibacterial activity against Anaerococcus tetradius isolated from patient with diabetic foot infection after 44 to 48 hrs by agar dilution method; how it was run: as §1
[10] = tested on: Finegoldia magna; test: Antibacterial activity against Finegoldia magna isolated from patient with diabetic foot infection after 44 to 48 hrs by agar dilution method; how it was run: as §1
[11] = tested on: Peptoniphilus asaccharolyticus; test: Antibacterial activity against Peptoniphilus asaccharolyticus isolated from patient with diabetic foot infection after 44 to 48 hrs by agar dilution method; how it was run: as §1
[12] = tested on: Peptostreptococcus anaerobius; test: Antibacterial activity against Peptostreptococcus anaerobius isolated from patient with diabetic foot infection after 44 to 48 hrs by agar dilution method; how it was run: as §1
[13] = tested on: Parvimonas micra; test: Antibacterial activity against Peptostreptococcus micros isolated from patient with diabetic foot infection after 44 to 48 hrs by agar dilution method; how it was run: as §1
[14] = tested on: Bacteroides fragilis; test: Antibacterial activity against Bacteroides fragilis isolated from patient with diabetic foot infection after 44 to 48 hrs by agar dilution method; how it was run: as §1
[15] = tested on: Bacteroides caccae; test: Antibacterial activity against Bacteroides caccae isolated from patient with diabetic foot infection after 44 to 48 hrs by agar dilution method; how it was run: as §1
[16] = tested on: Bacteroides ovatus; test: Antibacterial activity against Bacteroides ovatus isolated from patient with diabetic foot infection after 44 to 48 hrs by agar dilution method; how it was run: as §1
[17] = tested on: Bacteroides fragilis; test: Antibacterial activity against Bacteroides fragilis isolated from patient with diabetic foot infection assessed as percent resistant isolates after 44 to 48 hrs by agar dilution method; how it was run: as §2
[18] = tested on: Bacteroides caccae; test: Antibacterial activity against Bacteroides caccae isolated from patient with diabetic foot infection assessed as percent resistant isolates after 44 to 48 hrs by agar dilution method; how it was run: as §2
[19] = tested on: Bacteroides thetaiotaomicron; test: Antibacterial activity against Bacteroides thetaiotaomicron isolated from patient with diabetic foot infection assessed as percent resistant isolates after 44 to 48 hrs by agar dilution method; how it was run: as §2
[20] = tested on: Bacteroides uniformis; test: Antibacterial activity against Bacteroides uniformis isolated from patient with diabetic foot infection after 44 to 48 hrs by agar dilution method; how it was run: as §1
[21] = tested on: Phocaeicola vulgatus; test: Antibacterial activity against Bacteroides vulgatus isolated from patient with diabetic foot infection after 44 to 48 hrs by agar dilution method; how it was run: as §1
[22] = tested on: Porphyromonas asaccharolytica; test: Antibacterial activity against Porphyromonas asaccharolyticus isolated from patient with diabetic foot infection after 44 to 48 hrs by agar dilution method; how it was run: as §1
[23] = tested on: Porphyromonas somerae; test: Antibacterial activity against Porphyromonas somerae isolated from patient with diabetic foot infection after 44 to 48 hrs by agar dilution method; how it was run: as §1
[24] = tested on: Bacteroides uniformis; test: Antibacterial activity against Bacteroides uniformis isolated from patient with diabetic foot infection assessed as percent resistant isolates after 44 to 48 hrs by agar dilution method; how it was run: as §2
[25] = tested on: Parabacteroides merdae; test: Antibacterial activity against Parabacteroides merdae isolated from patient with diabetic foot infection assessed as percent resistant isolates after 44 to 48 hrs by agar dilution method; how it was run: as §2
[26] = tested on: Porphyromonas asaccharolytica; test: Antibacterial activity against Porphyromonas asaccharolyticus isolated from patient with diabetic foot infection assessed as percent resistant isolates after 44 to 48 hrs by agar dilution method; how it was run: as §2
[27] = tested on: Porphyromonas somerae; test: Antibacterial activity against Porphyromonas somerae isolated from patient with diabetic foot infection assessed as percent resistant isolates after 44 to 48 hrs by agar dilution method; how it was run: as §2
[28] = tested on: Prevotella bivia; test: Antibacterial activity against Prevotella bivia isolated from patient with diabetic foot infection assessed as percent resistant isolates after 44 to 48 hrs by agar dilution method; how it was run: as §2
[29] = tested on: Anaerocolumna aminovalerica; test: Antibacterial activity against Clostridium aminovalericum isolated from patient with diabetic foot infection assessed as percent resistant isolates after 44 to 48 hrs by agar dilution method; how it was run: as §2
[30] = tested on: Lacrimispora sphenoides; test: Antibacterial activity against Clostridium sphenoides isolated from patient with diabetic foot infection assessed as percent resistant isolates after 44 to 48 hrs by agar dilution method; how it was run: as §2
[31] = tested on: Cutibacterium acnes; test: Antibacterial activity against Propionibacterium acnes isolated from patient with diabetic foot infection assessed as percent resistant isolates after 44 to 48 hrs by agar dilution method; how it was run: as §2
[32] = tested on: Anaerococcus prevotii; test: Antibacterial activity against Anaerococcus prevotii isolated from patient with diabetic foot infection assessed as percent resistant isolates after 44 to 48 hrs by agar dilution method; how it was run: as §2
[33] = tested on: Peptoniphilus asaccharolyticus; test: Antibacterial activity against Peptoniphilus asaccharolyticus isolated from patient with diabetic foot infection assessed as percent resistant isolates after 44 to 48 hrs by agar dilution method; how it was run: as §2
[34] = tested on: Peptostreptococcus anaerobius; test: Antibacterial activity against Peptostreptococcus anaerobius isolated from patient with diabetic foot infection assessed as percent resistant isolates after 44 to 48 hrs by agar dilution method; how it was run: as §2
[35] = tested on: Parvimonas micra; test: Antibacterial activity against Peptostreptococcus micros isolated from patient with diabetic foot infection assessed as percent resistant isolates after 44 to 48 hrs by agar dilution method; how it was run: as §2
[36] = tested on: Anaerococcus vaginalis; test: Antibacterial activity against Anaerococcus vaginalis isolated from patient with diabetic foot infection after 44 to 48 hrs by agar dilution method; how it was run: as §1
[37] = tested on: Anaerococcus vaginalis; test: Antibacterial activity against Anaerococcus vaginalis isolated from patient with diabetic foot infection assessed as percent resistant isolates after 44 to 48 hrs by agar dilution method; how it was run: as §2

CCC[C@@H]1C[C@@H](C(=O)N[C@@H]([C@H]2O[C@H](SC)[C@H](O)[C@@H](O)[C@H]2O)[C@H](C)Cl)N(C)C1 [CLINDAMYCIN]
10%: Activity [17]
20%: Activity [18] | Activity [19] | Activity [24] | Activity [25]
18%: Activity [32] | Activity [37]
23%: Activity [29] | Activity [30]
2 µg/mL: MIC90 [7] | MIC90 [10] | MIC90 [14] | MIC50 [15] | MIC50 [16] | MIC50 [20] | MIC50 [21]
0.5 µg/mL: MIC50 [3] | MIC50 [4] | MIC50 [5] | MIC50 [6] | MIC50 [10] | MIC90 [12] | MIC90 [13] | MIC50 [14]
25%: Activity [33]
0.125 µg/mL: MIC50 [8] | MIC50 [9] | MIC50 [11] | MIC50 [12] | MIC50 [13] | MIC50 [36]
64 µg/mL: MIC90 [8] | MIC90 [9] | MIC90 [22] | MIC90 [23] | MIC90 [36]
21%: Activity [28]
1 µg/mL: MIC50 [2] | MIC90 [2]
0%: Activity [31] | Activity [34] | Activity [35]
12%: Activity [26] | Activity [27]
> 64 µg/mL: MIC90 [1] | MIC90 [11] | MIC90 [15] | MIC90 [16] | MIC90 [20] | MIC90 [21]
≤ 0.03 µg/mL: MIC50 [1] | MIC50 [7] | MIC50 [22] | MIC50 [23]
16 µg/mL: MIC90 [3] | MIC90 [4] | MIC90 [5] | MIC90 [6]

Cc1ncc([N+](=O)[O-])n1CCO [METRONIDAZOLE]
0%: Activity [17] | Activity [18] | Activity [19] | Activity [24] | Activity [25] | Activity [26] | Activity [27] | Activity [28] | Activity [29] | Activity [30] | Activity [32] | Activity [33] | Activity [34] | Activity [35] | Activity [37]
0.25 µg/mL: MIC90 [3] | MIC90 [4] | MIC90 [5] | MIC90 [6] | MIC50 [12] | MIC50 [13] | MIC90 [22] | MIC90 [23]
0.125 µg/mL: MIC50 [3] | MIC50 [4] | MIC50 [5] | MIC50 [6]
0.5 µg/mL: MIC50 [8] | MIC50 [9] | MIC50 [10] | MIC50 [11] | MIC50 [14] | MIC50 [15] | MIC50 [16] | MIC50 [20] | MIC50 [21] | MIC50 [36]
1 µg/mL: MIC50 [2] | MIC90 [2] | MIC90 [8] | MIC90 [9] | MIC90 [10] | MIC90 [12] | MIC90 [13] | MIC90 [14] | MIC90 [15] | MIC90 [16] | MIC90 [20] | MIC90 [21]
> 32 µg/mL: MIC50 [7] | MIC90 [7]
2 µg/mL: MIC90 [11]
4 µg/mL: MIC50 [1] | MIC90 [1]
100%: Activity [31]
0.05 µg/mL: MIC50 [22] | MIC50 [23]
